Measurements reported in ChEMBL document CHEMBL1147678, “Discovery of a potent, nonpolyglutamatable inhibitor of glycinamide ribonucleotide transformylase” (J Med Chem, 2006).

Columns and labels:
CCRF-CEM [1] = assay: Antiproliferative activity against human CCRF-CEM cell line in presence of hypoxanthine; assay type: functional, cell-based
[2] = target: T1, Trifunctional purine biosynthetic protein adenosine-3 (Homo sapiens, UniProt P22102); assay: Inhibition of human recombinant GAR Tfase
T1 sequence (P22102 whole entry): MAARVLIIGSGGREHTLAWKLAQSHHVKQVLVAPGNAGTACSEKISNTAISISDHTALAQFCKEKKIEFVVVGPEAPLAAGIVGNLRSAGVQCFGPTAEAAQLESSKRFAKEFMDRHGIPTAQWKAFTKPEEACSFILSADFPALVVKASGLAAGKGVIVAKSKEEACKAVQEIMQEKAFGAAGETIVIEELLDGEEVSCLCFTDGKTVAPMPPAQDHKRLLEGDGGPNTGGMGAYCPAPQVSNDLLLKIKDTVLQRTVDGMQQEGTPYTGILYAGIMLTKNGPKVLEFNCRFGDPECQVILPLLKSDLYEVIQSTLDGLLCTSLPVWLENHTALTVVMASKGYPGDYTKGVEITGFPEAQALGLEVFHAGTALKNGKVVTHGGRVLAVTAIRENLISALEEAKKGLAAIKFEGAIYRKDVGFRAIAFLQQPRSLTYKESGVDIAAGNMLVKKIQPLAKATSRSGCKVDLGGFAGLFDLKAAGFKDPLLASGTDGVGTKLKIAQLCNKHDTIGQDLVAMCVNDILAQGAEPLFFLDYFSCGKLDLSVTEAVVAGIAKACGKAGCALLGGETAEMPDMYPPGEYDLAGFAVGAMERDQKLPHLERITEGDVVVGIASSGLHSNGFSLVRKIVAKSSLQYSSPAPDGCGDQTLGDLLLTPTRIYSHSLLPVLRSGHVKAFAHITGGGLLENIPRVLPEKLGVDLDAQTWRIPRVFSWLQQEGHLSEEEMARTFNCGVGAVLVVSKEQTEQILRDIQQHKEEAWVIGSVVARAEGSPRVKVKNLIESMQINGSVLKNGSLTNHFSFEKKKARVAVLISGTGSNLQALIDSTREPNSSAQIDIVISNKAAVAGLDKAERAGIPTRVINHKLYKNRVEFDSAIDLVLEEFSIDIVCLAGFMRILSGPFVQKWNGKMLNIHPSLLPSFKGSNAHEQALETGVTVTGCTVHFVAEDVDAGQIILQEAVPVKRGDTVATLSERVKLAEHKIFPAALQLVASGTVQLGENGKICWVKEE

CCRF-CEM [3] = assay: Antiproliferative activity against FPGS-deficient CCRF-CEM cell line; assay type: functional, cell-based; conditions: Homo sapiens
Procedure, shortened: (§1)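 CCRF-CEM human leukemia cells (parental or variant line) were continuously exposed to the test compounds for 72 h, and growth inhibition was then measured.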

CCRF-CEM [4] = assay: Antiproliferative activity against human CCRF-CEM cell line in presence of thymidine; assay type: functional, cell-based
[5] = target: Bifunctional purine biosynthesis protein ATIC (Homo sapiens, UniProt P31939); assay: Inhibition of human recombinant AICAR Tfase
Chain of Bifunctional purine biosynthesis protein ATIC (P31939 whole entry): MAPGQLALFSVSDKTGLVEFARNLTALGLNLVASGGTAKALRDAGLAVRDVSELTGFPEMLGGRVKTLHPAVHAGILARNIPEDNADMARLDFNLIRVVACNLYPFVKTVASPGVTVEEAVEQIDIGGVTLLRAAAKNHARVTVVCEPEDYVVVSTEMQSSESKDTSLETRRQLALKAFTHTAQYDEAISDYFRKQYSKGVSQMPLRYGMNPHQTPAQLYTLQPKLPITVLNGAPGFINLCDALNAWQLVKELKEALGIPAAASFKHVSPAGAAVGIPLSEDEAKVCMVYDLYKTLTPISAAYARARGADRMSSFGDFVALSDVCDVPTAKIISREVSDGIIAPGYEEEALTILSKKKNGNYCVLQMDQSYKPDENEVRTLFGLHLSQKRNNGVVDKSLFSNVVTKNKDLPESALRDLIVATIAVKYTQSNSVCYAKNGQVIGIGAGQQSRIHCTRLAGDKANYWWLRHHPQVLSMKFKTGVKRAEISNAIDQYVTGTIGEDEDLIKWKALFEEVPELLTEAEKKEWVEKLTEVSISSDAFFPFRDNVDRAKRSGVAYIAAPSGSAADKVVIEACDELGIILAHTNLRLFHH
Procedure, shortened: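 Recombinant human AICAR Tfase assayed by a previously described method. Reaction kinetics were followed for 2 min after initiation. Ki was derived from Dixon plots.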

CCRF-CEM [6] = assay: Antiproliferative activity against human CCRF-CEM cell line; assay type: functional, cell-based; procedure, shortened: as §1
CCRF-CEM [7] = assay: Antiproliferative activity against reduced folate carrier-deficient CCRF-CEM cell line; assay type: functional, cell-based; conditions: Homo sapiens; procedure, shortened: as §1

Structure (SMILES) | IC50 (CCRF-CEM [1]) [µM] | Ki [2] [µM] | IC50 (CCRF-CEM [3]) [µM] | IC50 (CCRF-CEM [4]) [µM] | Ki [5] [µM] | IC50 (CCRF-CEM [6]) [µM] | IC50 (CCRF-CEM [7]) [µM]
Nc1nc(N)c(CCCC(C(=O)C(F)(F)F)c2ccc(C(=O)NCc3nnn[nH]3)cc2)c(=O)[nH]1 (stereo unspecified) | > 100 | 5 | 40 | 30 | > 100 | 10 | 30
Nc1nc(N)c(CCCC(C(=O)C(F)(F)F)c2ccc(C(=O)NC(CCC(=O)O)C(=O)O)cc2)c(O)n1 (stereo unspecified) | > 100 |  | > 100 | 0.017 | > 100 | 0.016 | > 100
Nc1nc2c(c(=O)[nH]1)C[C@@H](CCc1ccc(C(=O)N[C@@H](CCC(=O)O)C(=O)O)cc1)CN2 [LOMETREXOL] | > 100 |  | 25 |  | > 100 | 0.2 | 
Nc1nc(N)c(CCCC(C(=O)C(F)(F)F)c2ccc(C(=O)N[C@@H](CCc3nnn[nH]3)C(=O)O)cc2)c(=O)[nH]1 (stereo partly specified) | > 100 | 0.13 | 0.05 | 0.09 | 46 | 0.04 | 10
Nc1nc(N)c(CCCC(C(=O)C(F)(F)F)c2ccc(C(=O)NCC(=O)O)cc2)c(O)n1 (stereo unspecified) | > 100 | 21 | > 100 | > 100 | > 100 | > 100 | > 100
